Reference: paper PMC5976445 (Journal of inorganic biochemistry, 2018)
Where two headings read alike, the source gives them in different places.

Assays:
CYP101D1 [1] = target: T1, CYP101D1 (Novosphingobium aromaticivorans, UniProt Q2GB12); assay: isothermal titration calorimetry; assay type: binding
T1 sequence (Q2GB12 1-421): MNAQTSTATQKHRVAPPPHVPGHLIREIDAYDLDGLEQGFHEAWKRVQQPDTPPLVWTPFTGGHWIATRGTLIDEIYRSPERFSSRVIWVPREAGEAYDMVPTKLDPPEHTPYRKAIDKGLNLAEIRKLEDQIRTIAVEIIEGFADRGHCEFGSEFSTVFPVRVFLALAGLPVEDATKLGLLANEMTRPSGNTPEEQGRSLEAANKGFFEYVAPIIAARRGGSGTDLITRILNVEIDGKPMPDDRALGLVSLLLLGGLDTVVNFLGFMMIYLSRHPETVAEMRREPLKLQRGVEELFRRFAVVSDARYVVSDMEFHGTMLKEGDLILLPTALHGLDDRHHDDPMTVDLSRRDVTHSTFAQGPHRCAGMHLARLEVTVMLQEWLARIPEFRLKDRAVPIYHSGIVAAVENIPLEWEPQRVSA
In short: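 CYP101D1, expressed His-tagged in E. coli BL21(DE3), Ni-IMAC purified, thrombin-cleaved and gel-filtered. ITC at 25°C in 50 mM potassium phosphate without reducing agents. Either 600 μM–1 mM test compound was titrated into 40–50 μM CYP101D1, or 2 mM redox partner into 50 μM CYP101D1 (±1 mM camphor). 18 × 2 μL injections, 150 s apart, 750 rpm. Corrected for dilution enthalpy. 3–5 runs.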

CYP101D1 [2] = target: CYP101D1 (UniProt Q2GB12); assay: ITC
CYP101D1 [3] = target: CYP101D1 (UniProt Q2GB12); assay: ITC; remark: listed apart in the source
CYP101D1 [4] = target: CYP101D1 (UniProt Q2GB12); assay: ITC; remark: listed apart in the source
CYP101D1 [5] = target: CYP101D1 (UniProt Q2GB12); assay: ITC; remark: listed apart in the source

Row | Compound | Kd (CYP101D1 [1]) | Kd (CYP101D1 [2]) | dH (CYP101D1 [2]) | Kd (CYP101D1 [3]) | Kd (CYP101D1 [4]) | dH (CYP101D1 [4]) | Kd (CYP101D1 [5])
1 | CC1(C)[C@@H]2CC[C@@]1(C)C(=O)C2 [D-camphor] | 14.9 µM | – | – | – | – | – | –
2 | Arx (natural protein) | – | 94.8 µM | -18.2 kcal/mol | 97.7 µM | 41.1 µM | -12.1 kcal/mol | 43.3 µM
